The results in this text go back to ChEMBL document CHEMBL1136928, “Novel orally bioavailable gamma-secretase inhibitors with excellent in vivo activity” (J Med Chem, 2009).

The target of one series is Gamma-secretase. The experiment in a line: Inhibition of gamma secretase in human SH-SY5Y cells by HTRF assay. The series is classed as cell-based. A general note: TR-FRET usually uses a lanthanide donor and a delayed reading to cut background.
Series [1] relates to Mus musculus. The experiment in a line: Reduction in amyloid beta40 production in human betaAAP overexpressing YAC mouse forebrain at 3 mg/kg, po after 4 hrs relative to control. The series is classed as functional. The arrangement: scale not given: the % may be the effect or the level left. A digest of the protocol:
(§1)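 APP-YAC transgenic mice overexpressing human βAPP; oral dosing as suspension in 0.5% methocel, 3 mg/kg (also 0.3 and 1 mg/kg for dose–response). Soluble Aβ(40) in forebrain measured 4 h post-dose; reduction expressed relative to vehicle-treated animals; ED50 from dose–response.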

Series [2] deals with Mus musculus. The experiment in a line: Reduction in amyloid beta40 production in po dosed human betaAAP overexpressing YAC mouse forebrain after 4 hrs. In kind it is functional. The conditions noted are these: Brain. A digest of the protocol:
as §1

The nature of series [3]: Half life in rat. The conditions noted are these: in vivo. The series is classed as ADME, organism-based.
Series [4] is described as follows: Bioavailability in rhesus monkey. In kind it is ADME, organism-based, Macaca mulatta. The conditions noted are these: in vivo.
The nature of series [5]: Inhibition of gamma secretase assessed as amyloid beta40 production.
Series [6] in a line: Half life in rhesus monkey. The series is classed as ADME, organism-based, Macaca mulatta. The conditions noted are these: in vivo.
Series [7] can be described thus: Bioavailability in rat. The series is classed as ADME, organism-based. The note with it: in vivo.
The nature of series [8]: Bioavailability in dog. In kind it is ADME, organism-based, Canis lupus familiaris. The conditions noted are these: in vivo.
Series [9] can be described thus: Inhibition of gamma secretase assessed as amyloid beta42 production.
A short description of series [10]: Half life in dog. In kind it is ADME, organism-based, Canis lupus familiaris. The note with it: in vivo.

The source made the active and inactive calls.

Take `Cn1nc(-c2ccc3c(c2)C[C@H]2CC[C@@H](C3)[C@]23CN(CC(F)(F)F)S(=O)(=O)N3)cc1-c1cccc(F)c1` (racemic): the IC50 (as a rule, the concentration at which inhibition is half-maximal) against Gamma-secretase stood at 460 pM.

In turn, `Cn1nc(-c2ccc3c(c2)CC2CCC(C3)C23CN(CC(F)(F)F)S(=O)(=O)N3)cc1-c1ccccc1F` (racemic) had an IC50 against Gamma-secretase of 210 pM. The molecule `Cn1nc(-c2ccc3c(c2)C[C@H]2CC[C@@H](C3)[C@]23CN(CC(F)(F)F)S(=O)(=O)N3)cc1-c1ccc(Cl)c(Cl)c1` showed an IC50 at Gamma-secretase of 410 pM.

For the molecule `Cn1nc(-c2ccc(F)cc2)cc1-c1ccc2c(c1)CC1CCC(C2)C12CN(CC(F)(F)F)S(=O)(=O)N2` (racemic), at Gamma-secretase, the IC50 amounted to 1650 pM. At Gamma-secretase, `O=S1(=O)N[C@@]2(CN1CC(F)(F)F)[C@@H]1CC[C@H]2Cc2ccc(-c3cn(-c4ccc(F)c(F)c4)cn3)cc2C1` yielded a concentration for half-maximal inhibition (IC50) of 120 pM. The same measure, in the same setting: next, `O=S1(=O)N[C@@]2(CN1CC(F)(F)F)[C@@H]1CC[C@H]2Cc2ccc(-c3cn(-c4ccc(Cl)cc4)cn3)cc2C1`: 80 pM; `O=S1(=O)N[C@@]2(CN1CC(F)(F)F)[C@@H]1CC[C@H]2Cc2ccc(-c3cn(-c4ccc(Cl)c(Cl)c4)cn3)cc2C1`: 420 pM. On the same count and under the same terms, the result for `O=S1(=O)N[C@@]2(CN1CC(F)(F)F)[C@@H]1CC[C@H]2Cc2ccc(-c3ncc(-c4ccc(F)cc4)s3)cc2C1` reads 420 pM; that for `Cn1nc(-c2ccc3c(c2)C[C@H]2CC[C@@H](C3)[C@]23CN(CC(F)(F)F)S(=O)(=O)N3)cc1-c1ccc(Cl)cc1`, 70 pM.

Turning to `O=S1(=O)N[C@@]2(CN1CC(F)(F)F)[C@@H]1CC[C@H]2Cc2ccc(-c3cn(-c4ccccc4F)cn3)cc2C1`, on Gamma-secretase, half-maximal inhibition (IC50) was put at 170 pM.

Turning to `O=S1(=O)N[C@@]2(CN1CC(F)(F)F)[C@@H]1CC[C@H]2Cc2ccc(-c3ncn(-c4ccc(F)cc4)n3)cc2C1`, half-maximal inhibition at Gamma-secretase (IC50) was put at 150 pM. Still for that read-out and setting: the result for `Cn1nc(-c2ccc3c(c2)C[C@H]2CC[C@@H](C3)[C@]23CN(CC(F)(F)F)S(=O)(=O)N3)cc1-c1ccc(F)c(F)c1` reads 60 pM.

As to `O=S1(=O)N[C@@]2(CN1CC(F)(F)F)[C@@H]1CC[C@H]2Cc2ccc(-c3cn(-c4ccc(F)cc4)cn3)cc2C1`, at Gamma-secretase, the 50% inhibitory concentration (IC50) turned out to be 30 pM. The Activity in the series on Mus musculus [1] is recorded as 66%. `O=S1(=O)N[C@@]2(CN1CC(F)(F)F)[C@@H]1CC[C@H]2Cc2ccc(-c3ncc(N4CCC(C(F)(F)F)CC4)s3)cc2C1` showed an IC50 against Gamma-secretase of 340 pM. For `Cn1nc(-c2ccc3c(c2)C[C@H]2CC[C@@H](C3)[C@]23CN(CC(F)(F)F)S(=O)(=O)N3)cc1-c1ccc(F)cc1`, the median effective dose (ED50) (usually the dose that gives a 50% effect, or the effect in half of the subjects) with Mus musculus [2] was 1 mg/kg. For the same molecule, the half-life (as a rule, the time needed for the level to fall by half in the phase considered) in series [3] was 2 h; in [6] it was 16 h; in series [10], above 10 h. The results for the bioavailability in series [4], in series [7] and in series [8] were 45%, 35% and 42%, respectively. Further, the result in series [5] and in [9] was Active. The half-inhibitory concentration (IC50) against Gamma-secretase was found to be 60 pM. Also, the Activity with Mus musculus [1] was 84%. On to `O=S1(=O)N[C@@]2(CN1CC(F)(F)F)[C@@H]1CC[C@H]2Cc2ccc(-c3cn(-c4cccc(F)c4)cn3)cc2C1`, for which, at Gamma-secretase, the IC50 is 820 pM. As to `O=S1(=O)N[C@@]2(CN1CC(F)(F)F)[C@@H]1CC[C@H]2Cc2ccc(/C=C/CN3CCC(C(F)(F)F)CC3)cc2C1`, it took a dose of 17 mg/kg to reach the 50% effect level with Mus musculus [2] (ED50). This molecule had an IC50 on Gamma-secretase of 240 pM. The molecule `O=S1(=O)N[C@@]2(CN1CC(F)(F)F)[C@@H]1CC[C@H]2Cc2ccc(-c3cn(-c4ccc(F)cc4F)cn3)cc2C1` had an IC50 at Gamma-secretase of 60 pM. The same measure, in the same setting: next, `Cn1nc(-c2ccc3c(c2)C[C@H]2CC[C@@H](C3)[C@]23CN(CC(F)(F)F)S(=O)(=O)N3)cc1-c1ccc(F)cc1F`: 60 pM.
